Experimental data: ChEMBL document CHEMBL1132360, “N-Substituted (2,3-dihydro-1,4-benzodioxin-2-yl)methylamine derivatives as D(2) antagonists/5-HT(1A) partial agonists with potential as atypical antipsychotic agents” (J Med Chem, 1999)

What was measured:
D(3) dopamine receptor = D(3) dopamine receptor (Homo sapiens, UniProt P35462); assay: The compound was tested for binding affinity against human Dopamine receptor D3
D(2) dopamine receptor = D(2) dopamine receptor (Homo sapiens, UniProt P14416); assay: The compound was tested for binding affinity against human Dopamine receptor D2L
Rattus norvegicus = assay: The compound was tested in vivo for induction of catalepsy in rat after ip administration; type: functional
In short: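 Male rats (130–190 g), groups of five, injected ip with compound solution (1 mL/kg). Catalepsy assessed at three times by placing each paw on a 45 mm rubber bung; a paw held 15 s scores 1 (group maximum 20 = 100%). ED50 from percent catalepsy at the final reading, by adapted Litchfield–Wilcoxon.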

[1] = biological target: T1, Adrenergic receptor alpha-1 (Homo sapiens, UniProt P35348+P25100+P35368); assay: Binding affinity towards Alpha-1 adrenergic receptor in human cortex membranes; type: cell membranes
T1 sequence (P35348 whole entry): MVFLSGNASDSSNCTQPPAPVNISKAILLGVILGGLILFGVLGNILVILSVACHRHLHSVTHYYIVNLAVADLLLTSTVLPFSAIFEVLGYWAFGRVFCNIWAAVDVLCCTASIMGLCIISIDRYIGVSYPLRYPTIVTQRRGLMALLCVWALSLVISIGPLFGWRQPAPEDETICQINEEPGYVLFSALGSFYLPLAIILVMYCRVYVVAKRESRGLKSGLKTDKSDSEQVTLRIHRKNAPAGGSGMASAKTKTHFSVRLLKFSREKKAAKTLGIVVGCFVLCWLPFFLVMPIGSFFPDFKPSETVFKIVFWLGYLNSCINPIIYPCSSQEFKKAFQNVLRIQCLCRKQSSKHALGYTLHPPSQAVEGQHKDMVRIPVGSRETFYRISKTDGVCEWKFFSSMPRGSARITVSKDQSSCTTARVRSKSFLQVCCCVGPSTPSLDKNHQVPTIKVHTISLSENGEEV
T1 sequence (P25100 whole entry): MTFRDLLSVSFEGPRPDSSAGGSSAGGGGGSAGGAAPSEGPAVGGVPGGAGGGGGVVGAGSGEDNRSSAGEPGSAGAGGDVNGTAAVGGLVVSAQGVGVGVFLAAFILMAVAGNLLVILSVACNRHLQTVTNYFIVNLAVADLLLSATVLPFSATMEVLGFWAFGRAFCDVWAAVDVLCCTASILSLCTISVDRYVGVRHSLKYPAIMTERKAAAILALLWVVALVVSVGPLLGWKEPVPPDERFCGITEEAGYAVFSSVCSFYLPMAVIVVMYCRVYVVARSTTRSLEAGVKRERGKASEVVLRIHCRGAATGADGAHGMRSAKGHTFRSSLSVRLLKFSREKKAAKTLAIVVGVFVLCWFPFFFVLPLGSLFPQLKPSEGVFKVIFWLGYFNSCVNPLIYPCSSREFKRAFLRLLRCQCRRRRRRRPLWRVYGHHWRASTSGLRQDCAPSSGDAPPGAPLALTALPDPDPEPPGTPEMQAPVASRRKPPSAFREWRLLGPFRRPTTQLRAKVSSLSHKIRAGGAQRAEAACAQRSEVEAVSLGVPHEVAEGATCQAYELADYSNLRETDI
T1 sequence (P35368 whole entry): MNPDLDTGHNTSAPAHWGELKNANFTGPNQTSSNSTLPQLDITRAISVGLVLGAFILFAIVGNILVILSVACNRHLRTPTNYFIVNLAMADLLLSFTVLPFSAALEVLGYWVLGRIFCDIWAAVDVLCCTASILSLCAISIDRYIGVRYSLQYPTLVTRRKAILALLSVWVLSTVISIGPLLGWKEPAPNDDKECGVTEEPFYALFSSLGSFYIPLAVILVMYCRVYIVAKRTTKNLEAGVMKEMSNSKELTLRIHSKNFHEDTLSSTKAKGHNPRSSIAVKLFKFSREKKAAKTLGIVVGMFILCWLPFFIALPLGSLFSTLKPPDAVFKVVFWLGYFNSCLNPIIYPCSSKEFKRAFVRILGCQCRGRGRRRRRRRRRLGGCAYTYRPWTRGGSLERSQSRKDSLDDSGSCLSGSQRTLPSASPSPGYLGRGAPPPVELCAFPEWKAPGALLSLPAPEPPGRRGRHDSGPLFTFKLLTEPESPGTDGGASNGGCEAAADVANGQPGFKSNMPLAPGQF

[2] = biological target: 5-hydroxytryptamine receptor 1B (Sus scrofa, UniProt P79399); assay: The compound was tested for binding affinity against 5-hydroxytryptamine 1B receptor
In short: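 Pig caudate membranes washed at 37 °C to remove endogenous 5-HT, in 50 mM Tris-HCl pH 7.7. Incubated 45 min at 25 °C with 4 nM [3H]sumatriptan plus CaCl2, pargyline and ascorbate, test agent at 10^-6 M; 10 μM 5-HT for nonspecific binding. Filtration, scintillation counting; percent displacement of specific binding.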

[3] = biological target: 5-hydroxytryptamine receptor 2A (Rattus norvegicus, UniProt P14842); assay: The compound was tested for binding affinity against 5-hydroxytryptamine 2A receptor
[4] = The compound was tested for binding affinity against MCB receptor
[5] = biological target: T2, 5-hydroxytryptamine receptor 1A (Homo sapiens, UniProt P08908); assay: The compound was tested for binding affinity against 5-hydroxytryptamine 1A receptor receptor
T2 sequence (P08908 whole entry): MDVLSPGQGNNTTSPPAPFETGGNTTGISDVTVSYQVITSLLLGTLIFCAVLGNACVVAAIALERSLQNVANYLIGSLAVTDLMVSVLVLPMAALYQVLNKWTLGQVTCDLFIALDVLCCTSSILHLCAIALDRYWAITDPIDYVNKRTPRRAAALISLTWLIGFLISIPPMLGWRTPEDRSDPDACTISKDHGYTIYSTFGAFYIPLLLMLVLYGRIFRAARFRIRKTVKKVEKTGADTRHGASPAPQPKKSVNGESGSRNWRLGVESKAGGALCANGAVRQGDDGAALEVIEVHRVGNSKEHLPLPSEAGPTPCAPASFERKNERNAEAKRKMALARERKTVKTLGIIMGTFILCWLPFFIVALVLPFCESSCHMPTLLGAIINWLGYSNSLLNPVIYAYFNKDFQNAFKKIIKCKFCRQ

D(1A) dopamine receptor = D(1A) dopamine receptor (Homo sapiens, UniProt P21728); assay: The compound was tested for binding affinity against human Dopamine receptor D1
[6] = biological target: Serotonin 4 (5-HT4) receptor (Sus scrofa, UniProt Q6Q253); assay: The compound was tested for binding affinity against 5-hydroxytryptamine 4 receptor
Chain of Serotonin 4 (5-HT4) receptor (Q6Q253 whole entry): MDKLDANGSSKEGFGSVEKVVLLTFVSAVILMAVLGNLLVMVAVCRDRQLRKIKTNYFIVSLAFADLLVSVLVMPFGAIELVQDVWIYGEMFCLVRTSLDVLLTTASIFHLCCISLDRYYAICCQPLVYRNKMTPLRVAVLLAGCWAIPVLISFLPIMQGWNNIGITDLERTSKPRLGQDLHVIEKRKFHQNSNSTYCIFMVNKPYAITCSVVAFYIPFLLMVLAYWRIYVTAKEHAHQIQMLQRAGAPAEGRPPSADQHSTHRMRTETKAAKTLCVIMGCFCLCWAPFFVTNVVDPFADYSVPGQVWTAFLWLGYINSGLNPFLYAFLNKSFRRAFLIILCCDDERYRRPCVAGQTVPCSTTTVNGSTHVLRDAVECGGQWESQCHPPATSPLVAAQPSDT

Chain of D(1A) dopamine receptor (P21728 whole entry): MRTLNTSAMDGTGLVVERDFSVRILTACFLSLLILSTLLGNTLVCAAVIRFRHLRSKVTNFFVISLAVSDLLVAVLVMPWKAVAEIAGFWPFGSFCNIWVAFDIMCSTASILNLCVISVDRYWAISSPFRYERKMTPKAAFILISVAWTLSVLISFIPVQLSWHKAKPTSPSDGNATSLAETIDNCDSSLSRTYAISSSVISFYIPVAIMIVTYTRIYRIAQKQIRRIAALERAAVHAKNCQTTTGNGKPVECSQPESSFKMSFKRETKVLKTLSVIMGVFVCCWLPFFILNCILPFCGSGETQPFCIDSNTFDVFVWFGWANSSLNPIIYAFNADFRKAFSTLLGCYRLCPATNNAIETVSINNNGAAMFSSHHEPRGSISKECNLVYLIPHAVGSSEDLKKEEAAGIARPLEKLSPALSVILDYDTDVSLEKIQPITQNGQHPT
Chain of 5-hydroxytryptamine receptor 2A (P14842 whole entry): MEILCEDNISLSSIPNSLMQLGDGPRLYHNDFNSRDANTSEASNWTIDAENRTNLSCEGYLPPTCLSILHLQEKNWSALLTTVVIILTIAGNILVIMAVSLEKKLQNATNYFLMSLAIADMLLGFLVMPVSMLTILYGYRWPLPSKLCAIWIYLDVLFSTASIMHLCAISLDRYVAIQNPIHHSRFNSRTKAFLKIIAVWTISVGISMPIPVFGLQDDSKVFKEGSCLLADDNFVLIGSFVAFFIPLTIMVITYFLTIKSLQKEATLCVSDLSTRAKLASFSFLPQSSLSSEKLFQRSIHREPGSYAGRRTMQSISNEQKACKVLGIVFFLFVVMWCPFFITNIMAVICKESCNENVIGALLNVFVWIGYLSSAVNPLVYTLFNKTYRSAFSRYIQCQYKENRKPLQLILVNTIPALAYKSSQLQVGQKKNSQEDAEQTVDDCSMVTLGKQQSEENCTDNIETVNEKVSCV
Chain of 5-hydroxytryptamine receptor 1B (P79399 whole entry): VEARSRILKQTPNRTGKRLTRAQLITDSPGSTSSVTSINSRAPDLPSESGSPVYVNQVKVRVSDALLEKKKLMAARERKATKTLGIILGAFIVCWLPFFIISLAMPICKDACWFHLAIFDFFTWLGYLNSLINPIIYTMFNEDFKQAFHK
Chain of D(2) dopamine receptor (P14416 whole entry): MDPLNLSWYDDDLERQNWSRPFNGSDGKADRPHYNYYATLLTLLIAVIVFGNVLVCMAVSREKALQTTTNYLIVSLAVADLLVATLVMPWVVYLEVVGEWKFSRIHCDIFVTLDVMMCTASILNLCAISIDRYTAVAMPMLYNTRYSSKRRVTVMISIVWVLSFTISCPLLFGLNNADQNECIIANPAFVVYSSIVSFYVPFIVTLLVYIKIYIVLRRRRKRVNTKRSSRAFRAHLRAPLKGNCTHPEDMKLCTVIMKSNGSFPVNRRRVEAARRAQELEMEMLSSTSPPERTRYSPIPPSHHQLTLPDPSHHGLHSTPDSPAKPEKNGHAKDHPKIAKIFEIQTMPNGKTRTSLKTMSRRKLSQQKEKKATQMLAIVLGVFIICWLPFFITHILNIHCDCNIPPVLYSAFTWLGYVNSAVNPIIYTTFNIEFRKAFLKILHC
Chain of D(3) dopamine receptor (P35462 whole entry): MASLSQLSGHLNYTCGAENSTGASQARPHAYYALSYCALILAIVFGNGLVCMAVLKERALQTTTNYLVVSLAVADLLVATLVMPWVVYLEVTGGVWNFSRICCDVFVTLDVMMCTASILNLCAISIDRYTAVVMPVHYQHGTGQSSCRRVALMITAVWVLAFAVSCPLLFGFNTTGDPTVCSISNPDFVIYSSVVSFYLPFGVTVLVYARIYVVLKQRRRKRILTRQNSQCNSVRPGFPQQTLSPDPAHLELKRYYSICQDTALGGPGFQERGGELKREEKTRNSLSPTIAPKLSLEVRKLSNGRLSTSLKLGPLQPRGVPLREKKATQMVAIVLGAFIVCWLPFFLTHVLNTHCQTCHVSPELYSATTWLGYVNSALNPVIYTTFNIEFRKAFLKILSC

COc1ccccc1N1CCC(CNCC2COc3ccc(Cl)cc3O2)CC1 (stereo not given)
Ki (D(3) dopamine receptor): 1.6 nM | Ki (D(2) dopamine receptor): 13.2 nM | ED50 (Rattus norvegicus): 188 mg/kg | Ki [1]: 53 nM | Ki [2]: > 1000 nM | Ki [3]: > 500 nM | Ki [4]: > 1000 nM | Ki [5]: 3.6 nM | Ki (D(1A) dopamine receptor): > 1000 nM | Ki [6]: > 1000 nM
